# Screening data from PubChem BioAssay.
# CSC inhib: blocks cancer stem cells | cancer stem cell-like cells viability, luminescence | inhibition, % at 7.5 µM | hit rate 1.1% among 300,000 | AID 2717; in the data active means inhibition above about 75%; inconclusive means no clear call, values can overlap the other calls; tested in HMLE shEcad cells
# T cruzi repl: blocks replication of Trypanosoma cruzi; inhibition, % (concentration not given with the values); AID 1885; T. cruzi beta-gal in NIH3T3, luminescence, 90 h; hit rate 1.4% among 300,000;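 active means mean inhibition across valid replicates above about 55%, limit read from the data; inconclusive means mean below that limit but half or more replicates reach it; inactive means mean below it, under half of replicates reach it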;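 further: signal also drops with host cell toxicity which is not excluded here; 0% = plate median of DMSO wells and 100% = zero luminescence signal; higher percent means less beta-gal luminescence so fewer parasites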
#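 Assay system: NIH/3T3 fibroblasts plus reporter T. cruzi. Amount: NIH/3T3 cells, 5,000 per well. Buffer or medium: DMEM, 2% fetal bovine serum. Doses: compound pinned at 50 nL/well, DMSO. Schedule: ≥90 h infection period, 3 h prior cell attachment. Signal: luminescent β-galactosidase signal after 60 min lysis. Read-out: parasite load inhibition, %.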
# SKKanGAS inh: blocks kanamycin growth of S. pyogenes SKKanGAS strain; BacTiter-Glo, 6 h; inhibition, % at 7.5 µM; hit rate 1.3% among 300,000; AID 1662;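 active means mean replicate score, as percent of positive control median, at least 50; inconclusive means mean below 50 but one replicate at or above 50; inactive means mean and every replicate below 50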;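 further: strain carries kanamycin resistance gene driven by streptokinase promoter and grows in 40 µg/ml kanamycin; loss of luminescence reflects streptokinase promoter inhibition or plain growth inhibition; 0% = median of DMSO wells and 100% = positive control at its reference dose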
# Calb FLC: C. albicans growth modulation with fluconazole; AID 1979; growth inhibition, % (concentration not given with the values); hit rate 0.57% among 300,000; C. albicans CaCi-2 (fluconazole-resistant clinical isolate) + fluconazole, Alamar Blue growth, 48 h;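 active means growth inhibition above about 58% in most replicates, limit read from the data, passing the limit was not always enough; inconclusive means exactly half the replicates above a set limit; inactive means most replicates below a set limit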;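 further: all wells also contain fluconazole at 8 µg/ml as a sub-toxic cotreatment; 0% = median of DMSO wells and 100% = median of geldanamycin control wells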
# Mdm2-MdmX inh: human Mdm2/MdmX binding inhibition; O15151+Q00987; inhibition, % at 8 µM; hit rate 3% among 330,000; AID 485346; SaOS-2 split-luciferase Mdm2/MdmX complementation, luminescence;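 active means inhibition of at least 50% at 8 µM in the primary screen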
# Beta cell apopt: beta cell apoptosis inhibition. protection from apoptosis, % (test concentration not listed). AID 435005. INS-1E cytokine-induced death, ATP luminescence, 48 h; percent of positive-control rescue, neutral wells zero. hit rate 0.8% among 300,000;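 active means Every replicate reaches about 75%, or at least half do and their mean reaches it too, limit read from the data; inconclusive means At least half of replicates reach the limit but their mean does not; inactive means Under half of replicates reach the limit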;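 further: 0% = cytokine-treated negative control wells and 100% = positive control rescue; higher means more ATP so stronger rescue from cytokine killing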
# Numbers without * were called inactive; ? = inconclusive; nt = no result shown. Only some compounds are listed: those with a hit (about 5.7% of all), similar ones and a draw of the others.
SMILES,CSC inhib,T cruzi repl,SKKanGAS inh,Calb FLC,Mdm2-MdmX inh,Beta cell apopt
COc1ccc(-c2sc3ccccc3c2C#CC2(O)CCCCC2)cc1,89*,31,101*,2,nt,-4
COc1ccc2[nH]c3c(=O)n(/N=C/c4ccc(OC)c(CN5CCCC5)c4)c(C)nc3c2c1,2,65*,72*,8,11,7
CCOC(=O)[C@@H]1[C@H]2COc3ccc(Br)cc3[C@H]2N2C(=O)N(c3ccc(C(F)(F)F)cc3)C(=O)[C@]12C,8,nt,nt,nt,11,-8
CCN(CC)C(=O)[C@H]1C[C@H](CC(=O)NCCCN(C)C)C(=O)N2CCc3c([nH]c4cc(-c5ccco5)ccc34)[C@]12C,nt,nt,nt,nt,34,nt
O=C1C=C(Nc2ccc(O)cc2)C(=O)c2ccccc21,105*,-9,29,-4,-25,100*
N=c1c(C(=O)NCc2ccccc2)cc2c(=O)n3ccccc3nc2n1Cc1ccco1,34,8,3,-1,37,-7
CCOc1ccc(/C=N/OCC(=O)Nc2ccc3c(c2)OCO3)cc1,-4,4,11,100*,11,-7
O=C(CCn1c(=O)oc2ccc(Cl)cc21)NCCCN1CCOCC1,7,-5,0,-6,18,nt
Cc1ccccc1NS(=O)(=O)c1ccc(C)c(C(=O)N2CCOCC2)c1,-3,-5,52*,2,15,nt
COc1ccc(CC(=O)NC(=S)NNC(=O)COc2c(C)cccc2C)cc1,2,-29,97*,14,28,4
CC(C)(C)c1ccc(C(=O)NNC(=O)c2ccc(Cl)cc2)cc1,19,-14,7,1,-5,-9
COc1cccc(/C=N/NC(N)=S)c1OCc1ccccc1Cl,11,59*,-1,-45,33,6
CCN(Cc1ccccc1)c1ccc(/C=C(\C#N)c2ccccn2)cc1,22,16,-1,6,-168,11
CCc1ccc2[nH]c3nc(N/N=C/c4cccc(O)c4)nnc3c2c1,98*,0,-4,11,8,-2
COc1ccc(/C=C/c2ccc3c(Br)ccc(O)c3n2)cc1,89*,49,85*,0,36,36
CCN1C/C(=C/c2cccc([N+](=O)[O-])c2)C(=O)/C(=C/c2cccc([N+](=O)[O-])c2)C1,85*,nt,nt,nt,nt,98*
CC1(C)OC(=O)C=C[C@]2(C)[C@H]3CC[C@@]4(C)[C@H](C(=O)O)OC(=O)[C@H]5O[C@]54[C@]3(C)C(=O)C[C@@H]12,-4,nt,nt,nt,-16,1
COc1cc(OC)c(OC)cc1CN1CCCC(C(=O)c2ccccc2SC)C1 (stereo not given),-1,56*,-3,-7,0,4
CCOC(=O)C1CCN(S(=O)(=O)c2ccc3[nH]c(=O)ccc3c2)CC1,7,-4,4,3,25,2
CCN(c1ccccc1)S(=O)(=O)c1ccc(Cl)c(NC(=O)COC(=O)c2cc(O)c3ccccc3c2O)c1,103*,6,30,1,17,79*
COc1cc(C[C@H](C)[C@H](C)Cc2ccc3c(c2)OCO3)ccc1O,127*,3,19,-9,-17,-11
Cc1cccc(C(=O)O)c1NC(=O)Cc1cccc2ccccc12,-10,-11,-1,7,2,-2
O=C1C=C(NCCN2CCOCC2)C(=O)c2cnccc21,-14,-9,31,27,nt,98*
O=C(NC(=S)Nc1ccccc1O)c1ccc(-c2ccc(Cl)cc2)o1,26,-11,53*,4,27,-14
N#Cc1ccc(CN2CCN(C(=O)CNC(=O)Cc3ccccc3)CC2)cc1,nt,nt,nt,nt,12,nt
Cn1nc(-c2ccc(Cl)cc2)c2cc(C(=O)NCCCN3CCOCC3)sc21,79*,-1,-3,15,17,12
COc1ccc(S(=O)(=O)N(C(C)=O)c2ccc(OC(C)=O)c3ccccc23)cc1[N+](=O)[O-],22,-4,10,2,22,106*
